{"data": "Published values pooled from the literature", "target": "PAS domain-containing serine/threonine-protein kinase (PASK, Homo sapiens, UniProt Q96RG2)", "note": "Compare with care: the assays were run in different laboratories."}
{"Compound": "CCN(CC)c1ccc(C2=NNC(=O)CC2C)cc1[N+](=O)[O-] (stereo not shown)", "effect on": "enzyme activity", "mode": "inhibitor", "concentration": "10 µM", "endpoint": "remaining activity", "value": "98%"}
{"Compound": "CCCOc1ccc(OC)c(F)c1C(=O)c1ccc(C(=O)N[C@@H]2CNC[C@H]2NC(=O)c2ccc3[nH]ncc3c2)cc1", "effect on": "enzyme activity", "mode": "inhibitor", "concentration": "10 µM", "endpoint": "remaining activity", "value": "6%"}
{"Compound": "COc1cc2ncnc(Nc3ccc(Oc4ccccc4)c(C)c3C)c2cc1OC", "effect on": "enzyme activity", "mode": "inhibitor", "concentration": "1 µM", "endpoint": "inhibition", "value": "6%"}
{"Compound": "O=C(Nc1cnn(-c2csc(C(=O)NC3COC3)c2)c1)Nc1ccccc1Cl", "effect on": "enzyme activity", "mode": "inhibitor", "concentration": "5 µM", "endpoint": "remaining activity", "value": "96.3%"}
{"Compound": "CC(C)(C)c1nc(-c2cccc(NS(=O)(=O)c3c(F)cccc3F)c2F)c(-c2ccnc(N)n2)s1", "effect on": "enzyme activity", "mode": "inhibitor", "method": "radiometric", "concentration": "1 µM", "endpoint": "remaining activity", "value": "98%"}
{"Compound": "Cc1ncc([N+](=O)[O-])n1C(=NO)c1ccccc1C(F)(F)F", "effect on": "enzyme activity", "mode": "inhibitor", "concentration": "10 µM", "endpoint": "inhibition", "value": "11.2%"}
{"Compound": "N#CCCc1ccc2c(c1)-c1[nH]c3ccc([N+](=O)[O-])cc3c1CC(=O)N2", "effect on": "cell-free assay", "concentration": "0.5 µM", "endpoint": "remaining signal", "value": "96.9%"}
{"Compound": "CCN(CC)CCNC(=O)c1c(C)[nH]c(/C=C2\\C(=O)Nc3ccc(F)cc32)c1C", "effect on": "enzyme activity", "mode": "inhibitor", "concentration": "10 µM", "endpoint": "inhibition", "value": "19%"}
{"Compound": "Cc1cnc(NC2CCOCC2)nc1-n1cnc(C(=O)NC(CN)c2cc(F)cc(Cl)c2)c1 (stereo not shown)", "effect on": "enzyme activity", "mode": "inhibitor", "method": "radiometric", "concentration": "1 µM", "endpoint": "remaining activity", "value": "96%"}
{"Compound": "Cc1ccc(Nc2nccc(N(C)c3ccc4c(C)n(C)nc4c3)n2)cc1S(N)(=O)=O", "effect on": "enzyme activity", "mode": "inhibitor", "concentration": "0.3 µM", "endpoint": "inhibition", "value": "-1%"}
{"Compound": "CC(C)(O)[C@H]1CC[C@H](Nc2ccc3ncc(-c4cccc(C(F)(F)F)c4)n3n2)CC1", "effect on": "enzyme activity", "mode": "inhibitor", "concentration": "1 µM", "endpoint": "remaining activity", "value": "92.3%"}
{"Compound": "CNC(=O)c1cc(Oc2ccc(NC(=O)Nc3ccc(Cl)c(C(F)(F)F)c3)cc2)ccn1", "effect on": "enzyme activity", "mode": "inhibitor", "concentration": "10 µM", "endpoint": "inhibition", "value": "-9%"}
{"Compound": "CCCS(=O)(=O)Nc1ccc(F)c(C(=O)c2c[nH]c3ncc(-c4ccc(Cl)cc4)cc23)c1F", "effect on": "enzyme activity", "mode": "inhibitor", "concentration": "1 µM", "endpoint": "inhibition", "value": "< 10%"}
